The source made the active and inactive calls. The calls are words filed in the database; no cut-off is given here.
Key:
Rhizobium leguminosarum [1] = assay: Ratio of Kcat to Km of Rhizobium leguminosarum LpxC
Outline: (§1)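 Wild-type and site-directed mutant LpxC (E. coli, R. leguminosarum) expressed and purified, then assayed by a previously described method. Substrate was UDP-3-O-(R-3-hydroxymyristoyl)-N-acetylglucosamine, varied for Michaelis–Menten analysis. KM and kcat came from data sets pooling multiple independent experiments.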

[2] = molecular target: T1, UDP-3-O-acyl-N-acetylglucosamine deacetylase (Escherichia coli K-12) (UniProt P0A725); assay: Inhibition of Escherichia coli LpxC at 4 nM
T1 sequence (whole entry): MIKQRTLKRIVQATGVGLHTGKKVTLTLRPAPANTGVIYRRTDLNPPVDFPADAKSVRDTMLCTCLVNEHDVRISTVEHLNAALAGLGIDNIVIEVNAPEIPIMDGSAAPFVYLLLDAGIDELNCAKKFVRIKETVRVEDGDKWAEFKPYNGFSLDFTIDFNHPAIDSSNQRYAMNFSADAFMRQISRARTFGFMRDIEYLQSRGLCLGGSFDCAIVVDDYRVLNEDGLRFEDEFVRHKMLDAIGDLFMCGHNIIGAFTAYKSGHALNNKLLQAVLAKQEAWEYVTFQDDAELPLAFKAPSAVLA

Rhizobium leguminosarum [3] = assay: Activity of Rhizobium leguminosarum LpxC; outline: as §1
[4] = molecular target: T2, UDP-3-O-acyl-N-acetylglucosamine deacetylase (Aquifex aeolicus (strain VF5)) (UniProt O67648); assay: Inhibition of Aquifex aeolicus LpxC
T2 sequence (whole entry): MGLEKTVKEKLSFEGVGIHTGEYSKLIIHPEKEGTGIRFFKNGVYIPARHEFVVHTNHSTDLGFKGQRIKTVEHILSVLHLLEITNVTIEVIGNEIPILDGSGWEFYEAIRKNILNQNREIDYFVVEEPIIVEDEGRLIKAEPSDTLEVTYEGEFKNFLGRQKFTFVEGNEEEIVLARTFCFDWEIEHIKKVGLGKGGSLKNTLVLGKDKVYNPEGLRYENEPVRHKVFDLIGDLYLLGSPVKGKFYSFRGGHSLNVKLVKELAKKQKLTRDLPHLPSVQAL

Rhizobium leguminosarum [5] = assay: Inhibition of Rhizobium leguminosarum LpxC at 0.5 uM

C[C@@H](O)[C@H](NC(=O)c1ccc(C#Cc2ccc(CN3CCOCC3)cc2)cc1)C(=O)NO
kcat/Km (Rhizobium leguminosarum [1]): 3.5 10^6/M/s | inhibition [2]: > 75% | Km (Rhizobium leguminosarum [3]): 4.8 µM | kcat (Rhizobium leguminosarum [3]): 1.7 s⁻¹ | Activity [4]: Active | inhibition (Rhizobium leguminosarum [5]): 50%

Reference: ChEMBL document CHEMBL1147081, “Structure of the deacetylase LpxC bound to the antibiotic CHIR-090: Time-dependent inhibition and specificity in ligand binding” (Proc Natl Acad Sci U S A, 2007)
